This is an account of results in PubChem BioAssay AID504349 (Southern Research Specialized Biocontainment Screening …, 2011).

The source made the active and inactive calls. How the calls were made is not given here. Some results are limits rather than exact numbers.

The test system of assay [1] is E. coli EV36 K1, T7 phage lysis, OD600 3 h. As to the kind of experiment: OD600 growth after T7 infection, EV36 – E. coli EV36 K1, powder samples, selectivity assay for bacterial capsule biogenesis inhibitors, dose response (AID 504349). In outline:
(§1)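 material = whole Escherichia coli EV36 cells, hybrid K1/K-12 strain | amount = overnight culture diluted 1:100 | dosing = dose series 0.39–100 µM final, 1% DMSO | incubation = 1.5 h compound at 37 °C, 3 h after T7 | signal = optical density at 600 nm, bacterial growth absorbance | evaluation = phage lysis inhibition from OD600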

Assay in assay [2]: as above
To be noted: E. coli EV36 K1, T7 phage lysis, OD600 3 h; at 100 µM (top of the series). Summed up:
as §1

The term IC50 denotes the midpoint of a concentration-inhibition curve. Regarding `O=C(COc1ccc(Cl)cc1Cl)Nc1ccc(C(=O)Nc2ccccc2C(=O)O)cc1`, the IC50 in assay [1] was 2.9 µM.
As to `O=C(ONc1ccc(N=NC(=O)c2ccccc2O)cc1)c1ccccc1`, the concentration for half-maximal inhibition (IC50) in assay [1] is below 0.39 µM.
On the same count and under the same terms, the figure for `O=C(NCc1cc([N+](=O)[O-])ccc1O)c1cccnc1Sc1ccccc1Cl` is 1.8 µM.
On the same count and under the same terms, the figure for `CCOc1ccc(-c2cc(NC(=O)c3c(F)cccc3F)c(C(=O)O)s2)cc1` is below 0.39 µM.
On to `O=C(O)c1cc(-c2cccc(Cl)c2)nc2cc3ccccc3cc12`, for which the phage lysis inhibition (viability) in assay [2] was 101% (inactive).
The same measure, in the same setting: with `C=CCOc1ccc(C2c3c(oc4ccccc4c3=O)C(=O)N2CCCN2CCOCC2)cc1` (stereo not given) the figure was 97.4% (inactive).
As for `CC1=NN2C(=N)/C(=C\c3ccc(SCc4ccco4)o3)C(=O)N=C2S1`, the IC50 in assay [1] is 1.5 µM.
The same measure, in the same setting: with `O=C(Nc1ccncc1)c1ccc2ncsc2c1` the figure was below 0.39 µM.
On to `COc1ccc(OC)c(-c2cc(C(=O)O)c3cc4ccccc4cc3n2)c1`, for which the phage lysis inhibition (viability) in assay [2] is 99% (inactive).
Still for that read-out and setting: the figure for `Cc1cc(C)c2c(=O)c(-c3cc(C(=O)O)c4cc5ccccc5cc4n3)coc2c1` is 107% (inactive).
Turning to `CC1(C(=O)O)CCC(C(=O)Nc2ccc3ccccc3c2)C1(C)C` (stereo not given), in assay [1], the IC50 was 8.5 µM.
With `O=C(O)c1cc(-c2c[nH]c3ccccc23)nc2cc3ccccc3cc12`, in assay [2], the phage lysis inhibition (viability) was 101% (inactive).
Take `O=C(NCc1cc([N+](=O)[O-])ccc1O)c1cccnc1Sc1ccccc1`: in assay [1], the IC50 is 4.6 µM.
Turning to `Cc1ccc(C2c3c(oc4cc(C)c(C)cc4c3=O)C(=O)N2CCCN2CCOCC2)cc1` (stereo not given), in assay [2], the phage lysis inhibition (viability) was 91.7% (inactive).
For the molecule `COc1ccc2nc(NC(=O)c3ccc(Br)s3)sc2c1`, in assay [1], the IC50 was below 0.39 µM.
